Measured values gathered from unrelated publications.
Each line is one published result; the experiments were not run side by side.
ST14: Suppressor of tumorigenicity 14 protein (ST14, Homo sapiens, UniProt Q9Y5Y6)
CDK2 with cyclin A2: Cyclin-dependent kinase 2, with cyclin A2 (CDK2, Homo sapiens, UniProt P24941)

| Structure (SMILES) | target | test | conditions | measurement | value |
| --- | --- | --- | --- | --- | --- |
| CCCC[C@H](NC(=O)[C@H](Cc1cscn1)NC(=O)CCc1ccccc1)C(=O)N[C@@H](CCCNC(=N)N)C(=O)c1nc2ccccc2s1 | ST14 | enzyme activity, inhibitor | 0.1 µM | remaining activity | 37% |
| COc1cc(-c2cncc3c2CN(C)Cc2cc(N4CCNCC4)ccc2-3)cc(OC)c1OC | Angiopoietin-1 receptor (TEK, Homo sapiens, UniProt Q02763, Y897S) | enzyme activity, inhibitor | 1 µM | remaining activity | 102% |
| C=CC(=O)N1CCC(COCC(=O)N2CCN(c3nc(-c4cnc(N)nc4C(F)F)nc(N4CCOC[C@@H]4C)n3)CC2)CC1 | Angiopoietin-1 receptor (TEK, Homo sapiens, UniProt Q02763) | binding, competition with immobilised ligand | 1 µM | remaining binding | 100% |
| CC(=O)Nc1c(N)nc(SCC(=O)NN)[nH]c1=O | CDK2 with cyclin A2 | enzyme activity, inhibitor | 5 nM | inhibition | 14.6% |
| N=C(N)NCCC[C@H](NC(=O)C1(NC(=O)[C@H](Cc2cscn2)NC(=O)CCc2ccccc2)CC1)C(=O)c1nc2ccccc2s1 | ST14 | enzyme activity, inhibitor | 0.1 µM | remaining activity | 19% |
| CNc1ncc2c(/C=C/C(=O)N3CCC(OC)CC3)nn(Cc3cccc(C(F)(F)F)c3)c2n1 | Mitogen-activated protein kinase 10 (MAPK10, Homo sapiens, UniProt P53779) | enzyme activity, inhibitor, radiometric | 1 µM | remaining activity | 87% |
| CNC(=O)c1cc(Oc2ccc(NC(=O)Nc3ccc(Cl)c(C(F)(F)F)c3)cc2)ccn1 | CDK2 with cyclin A2 | enzyme activity, inhibitor | 0.5 µM | inhibition | 74% |
| N=C(N)NCCC[C@H](NC(=O)[C@H](CC1CC1)NC(=O)[C@H](Cc1cscn1)NC(=O)CCc1ccccc1)C(=O)c1nc2ccccc2s1 | ST14 | enzyme activity, inhibitor | 0.1 µM | remaining activity | 68% |
| CC(=O)Nc1c(N)nc(SCC(=O)N/N=C/c2ccc([N+](=O)[O-])cc2)[nH]c1=O | CDK2 with cyclin A2 | enzyme activity, inhibitor | 10 nM | inhibition | 15% |
| Cc1cc([C@@H](C)Nc2ccccc2C(=O)O)c2nc(N3CCC(F)(F)CC3)c(C#N)c(=O)n2c1 | Cyclin-dependent kinase 2 (CDK2, Homo sapiens, UniProt P24941) | binding, competition with immobilised ligand | 10 µM | remaining binding | 98% |
